Series [1] addresses T1, Alpha-2C adrenergic receptor (Homo sapiens, UniProt P18825).
T1 sequence (P18825 whole entry): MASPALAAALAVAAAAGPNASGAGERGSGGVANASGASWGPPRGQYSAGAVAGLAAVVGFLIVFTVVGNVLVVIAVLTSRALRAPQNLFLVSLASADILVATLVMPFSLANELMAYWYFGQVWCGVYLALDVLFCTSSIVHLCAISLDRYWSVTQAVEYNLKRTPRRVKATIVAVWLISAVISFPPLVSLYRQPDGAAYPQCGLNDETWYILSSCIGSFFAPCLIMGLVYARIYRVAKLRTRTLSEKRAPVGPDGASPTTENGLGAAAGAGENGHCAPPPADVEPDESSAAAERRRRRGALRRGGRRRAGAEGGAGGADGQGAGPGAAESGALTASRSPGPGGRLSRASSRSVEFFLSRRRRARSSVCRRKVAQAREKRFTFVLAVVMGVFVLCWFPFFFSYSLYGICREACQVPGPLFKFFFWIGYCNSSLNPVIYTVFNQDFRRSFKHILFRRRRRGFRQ
The series is described as follows: Agonist activity at human alpha2C-adrenergic receptor.

The species entered for series [2] is Homo sapiens. The series is described as follows: Selectivity ratio of EC50 for human beta1-adrenergic receptor to EC50 for human beta3-adrenergic receptor.
The target in series [3] is T2, Beta-1 adrenergic receptor (Homo sapiens, UniProt P08588). The series is described as follows: Intrinsic activity at human beta1-adrenergic receptor expressed in CHO cells assessed as increase of cAMP level after 30 mins relative to isoproterenol. In kind it is functional, cell-based. In outline: (§1)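 Stably transfected CHO cells expressing human β1, β2 or β3 or marmoset β3 receptor were grown in Ham's F-12 with 10% FBS and geneticin, seeded at 2×10⁴ cells/well and grown about 20 h. Cells spent 15 min serum-free, then 30 min with compound in medium containing HEPES and isobutylmethylxanthine. Lysate cAMP was measured by kit. […] EC50 is the half-maximal concentration for each compound.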
For orientation: Changes in cAMP serve as a functional read-out for many G protein-coupled receptors.
Target sequence in this assay (P08588 whole entry, looked up): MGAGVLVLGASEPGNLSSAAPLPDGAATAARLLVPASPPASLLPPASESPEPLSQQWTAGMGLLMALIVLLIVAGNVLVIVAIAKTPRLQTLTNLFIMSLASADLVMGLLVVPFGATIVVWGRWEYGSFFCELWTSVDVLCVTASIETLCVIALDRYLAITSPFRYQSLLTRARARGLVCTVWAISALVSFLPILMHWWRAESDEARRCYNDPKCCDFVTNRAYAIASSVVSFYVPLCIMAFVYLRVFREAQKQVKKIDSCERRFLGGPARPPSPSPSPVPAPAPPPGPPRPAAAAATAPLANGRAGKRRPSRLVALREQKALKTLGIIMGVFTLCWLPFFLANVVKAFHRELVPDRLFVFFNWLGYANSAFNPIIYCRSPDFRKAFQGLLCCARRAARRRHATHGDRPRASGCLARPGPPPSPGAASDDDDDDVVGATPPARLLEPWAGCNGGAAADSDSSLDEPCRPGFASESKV

The target of series [4] is T3, Alpha-1D adrenergic receptor (Homo sapiens, UniProt P25100).
T3 sequence (P25100 whole entry): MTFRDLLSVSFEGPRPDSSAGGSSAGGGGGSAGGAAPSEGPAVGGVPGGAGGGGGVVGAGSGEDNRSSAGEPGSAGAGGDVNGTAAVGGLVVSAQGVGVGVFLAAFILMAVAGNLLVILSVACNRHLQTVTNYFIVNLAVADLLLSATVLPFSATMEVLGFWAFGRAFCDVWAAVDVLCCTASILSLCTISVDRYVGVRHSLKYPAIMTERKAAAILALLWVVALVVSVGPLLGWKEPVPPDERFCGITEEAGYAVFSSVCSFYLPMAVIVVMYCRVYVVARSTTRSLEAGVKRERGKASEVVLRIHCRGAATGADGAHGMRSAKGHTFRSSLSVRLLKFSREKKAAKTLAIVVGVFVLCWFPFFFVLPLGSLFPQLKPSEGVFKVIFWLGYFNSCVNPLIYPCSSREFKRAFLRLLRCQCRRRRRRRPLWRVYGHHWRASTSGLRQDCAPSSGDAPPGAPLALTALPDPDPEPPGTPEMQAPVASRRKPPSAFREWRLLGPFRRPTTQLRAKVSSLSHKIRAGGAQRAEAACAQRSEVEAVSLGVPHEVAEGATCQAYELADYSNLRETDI
Briefly: Agonist activity at human alpha1D-adrenergic receptor.

The target in series [5] is T4, Alpha-2A adrenergic receptor (Homo sapiens, UniProt P08913).
T4 sequence (P08913 whole entry): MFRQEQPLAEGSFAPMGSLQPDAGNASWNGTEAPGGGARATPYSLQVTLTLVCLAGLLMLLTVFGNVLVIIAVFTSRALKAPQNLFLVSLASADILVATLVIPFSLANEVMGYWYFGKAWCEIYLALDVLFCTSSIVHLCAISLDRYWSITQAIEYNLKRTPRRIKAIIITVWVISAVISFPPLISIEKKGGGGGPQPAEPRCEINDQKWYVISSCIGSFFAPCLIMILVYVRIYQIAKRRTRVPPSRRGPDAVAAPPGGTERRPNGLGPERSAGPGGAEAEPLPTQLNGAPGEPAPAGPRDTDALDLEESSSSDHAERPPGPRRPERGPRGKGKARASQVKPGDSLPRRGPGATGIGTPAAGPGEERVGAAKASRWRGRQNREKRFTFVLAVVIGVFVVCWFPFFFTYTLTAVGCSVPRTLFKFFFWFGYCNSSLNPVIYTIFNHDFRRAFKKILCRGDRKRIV
The series is described as follows: Agonist activity at human alpha2A-adrenergic receptor.

Series [6] deals with Beta-2 adrenergic receptor (Homo sapiens, UniProt P07550). The series is described as follows: Intrinsic activity at human beta2-adrenergic receptor expressed in CHO cells assessed as increase of cAMP level after 30 mins relative to isoproterenol. Type of series: functional, cell-based. Put shortly:
as §1

The species entered for series [7] is Homo sapiens. The series is described as follows: Selectivity ratio of EC50 for human alpha1A-adrenergic receptor to EC50 for human beta3-adrenergic receptor.
Series [8] relates to Rattus norvegicus. Briefly: Cardiotoxicity in anesthetized Sprague-Dawley rat assessed as increase in heart rate at 3 mg/kg, iv measured for 30 mins relative to control. In kind it is toxicity, organism-based. The following applies: in vivo, 0.5 h. In outline: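 Male Sprague-Dawley rats (200-300 g) were anesthetized with sodium pentobarbital (50 mg/kg i.p. plus 25 mg/kg s.c.). The compound was injected via the cannulated left femoral vein once BP and HR were stable, and HR and MBP were recorded for 30 min. Results are the maximum % increase or decrease from baseline, as mean ± SEM. Where given, silodosin (0.01 mg/kg iv) preceded the compound.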

Series [9] concerns the target T2, Beta-1 adrenergic receptor. The series is described as follows: Agonist activity at human beta1-adrenergic receptor expressed in CHO cells assessed as increase of cAMP level after 30 mins. In kind it is functional, cell-based. Put shortly: as §1
Target sequence in this assay (P08588 whole entry): as the sequence (P08588 whole entry, looked up) above
For series [10], the target named is T5, Alpha-1A adrenergic receptor (Homo sapiens) (UniProt P35348).
T5 sequence (whole entry): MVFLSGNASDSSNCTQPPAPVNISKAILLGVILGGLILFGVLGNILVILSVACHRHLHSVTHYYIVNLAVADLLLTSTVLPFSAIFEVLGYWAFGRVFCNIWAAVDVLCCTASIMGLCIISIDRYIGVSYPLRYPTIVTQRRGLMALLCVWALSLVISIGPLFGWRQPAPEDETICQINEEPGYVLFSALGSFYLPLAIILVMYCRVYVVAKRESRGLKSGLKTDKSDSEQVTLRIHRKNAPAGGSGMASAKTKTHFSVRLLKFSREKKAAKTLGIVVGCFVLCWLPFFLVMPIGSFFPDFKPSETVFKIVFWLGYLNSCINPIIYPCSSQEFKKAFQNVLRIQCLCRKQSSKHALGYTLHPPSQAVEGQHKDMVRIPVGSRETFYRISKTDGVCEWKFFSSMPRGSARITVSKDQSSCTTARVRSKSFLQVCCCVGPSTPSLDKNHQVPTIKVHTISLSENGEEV
The series is described as follows: Intrinsic activity at human alpha1A-adrenergic receptor expressed in HEK293 cells assessed as calcium flux by fluorescence assay relative to norepinephrine. Type of series: functional, cell-based. Background: Calcium assays in cells follow changes in intracellular calcium, usually with a dye or a luminescent sensor.

Series [11] concerns the target T6, Alpha-1A adrenergic receptor (Homo sapiens, UniProt P35348).
T6 sequence (P35348 whole entry): T5 sequence (whole entry)
The series is described as follows: Agonist activity at human alpha1A-adrenergic receptor expressed in HEK293 cells assessed as calcium flux by fluorescence assay. In kind it is functional, cell-based.

This note sets out measurements from ChEMBL document CHEMBL3600378 (J Med Chem, 2015).

The structures appear in SMILES notation.

By EC50 is commonly meant the midpoint of the concentration-response curve.

Chain of Beta-2 adrenergic receptor (P07550 whole entry, looked up): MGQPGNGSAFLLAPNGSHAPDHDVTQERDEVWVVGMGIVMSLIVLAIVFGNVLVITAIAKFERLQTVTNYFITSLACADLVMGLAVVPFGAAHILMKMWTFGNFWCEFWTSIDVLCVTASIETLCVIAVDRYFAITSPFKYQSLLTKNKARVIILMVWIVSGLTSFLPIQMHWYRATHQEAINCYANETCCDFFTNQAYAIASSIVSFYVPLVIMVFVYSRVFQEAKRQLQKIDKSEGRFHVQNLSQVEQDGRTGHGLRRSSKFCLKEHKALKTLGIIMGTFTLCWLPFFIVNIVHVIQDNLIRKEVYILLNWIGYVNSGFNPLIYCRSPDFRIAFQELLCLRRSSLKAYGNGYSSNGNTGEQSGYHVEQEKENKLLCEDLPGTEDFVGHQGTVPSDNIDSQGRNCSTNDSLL

`Cc1n[nH]c2cc(OCCNC[C@H](O)c3cccc(NS(C)(=O)=O)c3)ccc12`: the EC50 in [1] is above 10 µM; in series [4], above 10 µM; in [5] it was above 10 µM; in series [9], above 10 µM; in series [11], 0.219 µM. Also, the Ratio EC50 in series [2] was above 476; in series [7], 10. Further, the Intrinsic activity came out at 6% in [3], 4% in series [6] and 71% in series [10]. In series [8], the Activity came to 7.9%.
